NALP1 yeast inh – NALP1 inhibition; S. cerevisiae NALP1/ASC/caspase-1 growth, X-gal OD620, 72 h; inhibition, % at 10 µM; 280,000 compounds, 0.61% hits; AID 2071; in the data active = inhibition mostly above about 24%, no sharp cut-off; inactive = mostly below about 32%
NLRP3 yeast inh – inhibitors of NALP3 inflammasome in yeast. Yeast reconstituted NLRP3/ASC/caspase-1, beta-gal luminescence, 24 h. inhibition, % at 10 µM. 330,000 compounds, 0.39% hits;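 active = inhibition of 50% or more; inactive = inhibition below 50%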;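 note: plate controls were induced DMSO wells for no effect and uninduced yeast grown without galactose for full effect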
TbMetRS inhib – blocks T. brucei methionyl-tRNA synthetase activity. purified T. brucei MetRS, ATP depletion, Kinase-Glo luminescence. AID 624268. inhibition, % at 11.9 µM. 360,000 compounds, 0.4% hits;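 active = inhibition above a per-plate cutoff of the control wells' mean inhibition plus 3 SD, cut at about 5.5% in these data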;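 note: 0% = DMSO wells median and 100% = median of wells with control inhibitor compound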
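Material: parasite MetRS enzyme / Replication: singlicate, one well per compound / Signal: luminescence of leftover ATP / Schedule: 2 h aminoacylation at 25 °C after 15 min preincubation / Medium: HEPES-MgCl2-KCl buffer plus DTT, spermine, BSA, pyrophosphatase / Doses: 11.9 µM single point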
A1 inh – inhibitors of the anti-apoptotic protein A1, read as caspase activation; MEF A1-2A-BIM cells, Caspase-Glo 3/7 luminescence, 3 h; percent of clofoctol response, vehicle zero; caspase activation, % (concentration not given with the values); 330,000 compounds, 0.066% hits; AID 2462;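 active = over half of replicate activation scores above 10%, or exactly half above 10 with the replicate mean above 10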
MC4R ag barr – activates human MC4R beta-arrestin recruitment; U2OS MC4R beta-arrestin complementation, luminescence; percent of melanotan II response, DMSO zero; activation, % at 8.9 µM; 360,000 compounds, 0.98% hits;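 active = activation above a per-plate cutoff, the mean activation of sample wells on that plate plus 3 SD, cut at about 8% in these data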
Target sequence (P32245 whole entry, looked up): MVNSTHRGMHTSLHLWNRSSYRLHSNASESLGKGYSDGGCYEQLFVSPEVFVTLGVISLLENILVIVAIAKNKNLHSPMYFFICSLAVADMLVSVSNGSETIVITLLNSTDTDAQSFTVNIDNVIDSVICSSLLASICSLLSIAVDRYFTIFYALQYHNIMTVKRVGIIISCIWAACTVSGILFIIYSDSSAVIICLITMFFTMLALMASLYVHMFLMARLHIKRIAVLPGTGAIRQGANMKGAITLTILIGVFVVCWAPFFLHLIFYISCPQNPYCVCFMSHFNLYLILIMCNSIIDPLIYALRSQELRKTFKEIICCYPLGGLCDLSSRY
MC4R antagonist – blocks human MC4R cAMP signaling; inhibition, % at 6.5 µM; P32245; MC4R-expressing cells, MTII-stimulated cAMP, LANCE TR-FRET; AID 540295; 360,000 compounds, 0.48% hits;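 active = inhibition above its plate's cutoff, the mean of tested wells on that plate plus 3 SD, cut at about 29% in these data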;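 note: 0% = Melanotan II alone and 100% = Melanotan II plus saturating MCL0020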
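Assay system: human MC4R-expressing U2OS cells; reagent: Melanotan II stimulation of cells; dosing: 6.5 µM single dose; timing: compound 30 min, challenge 1 h, detection 1 h; signal: TR-FRET cAMP assay; replicates: one well per compound, no replicates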
MC4R barr conf – human MC4R beta-arrestin agonism confirmation; activation, % at 8.9 µM; shares compounds with MC4R ag barr; 2,400 compounds, 31% hits; AID 602192; U2OS MC4R beta-arrestin recruitment, luminescence; scaled DMSO 0%, Melanotan II 100%;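 active = mean activation across replicates above the hit cutoff set in the earlier primary screen, cut at about 8% in these data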
MOR-DOR barr ag – activates mu-delta opioid heterodimer, MC4R agonist counter-screen; shares compounds with MC4R ag barr; U2OS PathHunter beta-arrestin, beta-gal luminescence; percent of deltorphin B response, DMSO zero; activation, % at 9.2 µM; 2,400 compounds, 5.8% hits; AID 602194;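 active = mean activation across replicates exceeds the hit threshold derived in the earlier primary screen, cut at about 18% in these data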;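 note: 100% = deltorphin B at 0.9 µM final and 0% = DMSO alone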
* marks the source's active call; other numbers are inactive results; . = no result shown. Compounds with a hit are over-represented: about 2.5% of the library has one in this group of screens.

SMILES	NALP1 yeast inh	NLRP3 yeast inh	TbMetRS inhib	A1 inh	MC4R ag barr	MC4R antagonist	MC4R barr conf	MOR-DOR barr ag
O=C(NC1=NCCS1)c1ccc(F)c(S(=O)(=O)N2CCOCC2)c1	.	-10	0	-1	-2	-1	.	.
O=C(OCC(=O)N(Cc1ccccc1)Cc1ccccc1)c1cccc(O)c1	.	-39	0	0	9.7*	3	1	7
NC(=O)c1ccc(SCC(=O)OCC(=O)NC2CCCCCCC2)c([N+](=O)[O-])c1	.	0	0	-1	-1	15	.	.
CCCCCc1ccc(OCCC[n+]2ccccc2)c(CCCCC)c1	17	8	-1	0	15*	18	4	8
O=C1CC(N2CCN(S(=O)(=O)c3ccccc3F)CC2)C(=O)N1c1ccccc1F (stereo not drawn)	.	.	0	.	0	10	.	.
COc1ccc(NC(C)=O)cc1NC(=O)C1CCN(C(=O)Nc2ccccc2)CC1	.	17	0	1	0	10	.	.
CCOC(=O)c1sc2ccccc2c1OC(=O)c1ccc(C)cc1	19	-24	0	0	14*	5	7	8
Nc1c(C(=O)Nc2ccc3c(c2)OCCO3)nnn1CCc1ccccc1	-7	-6	0	-1	0	-13	.	.
Cc1ccc(C(=O)NCCNc2nc3cc(C)c(C)cc3cc2C)cc1	10	17	0	0	15*	-4	20*	4
COc1ccc(-c2ccc3oc(-c4ccc(OC)cc4)c(C#CCCO)c3c2)cc1	.	12	0	-1	11*	-1	2	3
CCOC(=O)Cc1ccc(Nc2nc3cc(-c4sccc4C)sc3c(=O)n2C)cc1	.	.	0	.	14*	-7	1	4
O=C(CSc1ncnc2nc[nH]c12)Nc1nnc(SCc2ccc(Cl)c(Cl)c2)s1	1	1	0	0	16*	14	6	2
O=C(CC(=O)Nc1ccc(Cl)cc1Cl)Nc1ccc(Cl)cc1Cl	5	22	-1	-1	11*	6	3	3
CC(c1ccccc1)c1nnc(NC(=O)Nc2ccccc2F)s1 (stereo not drawn)	-6	13	4	0	10*	8	3	6
Cc1ccc2nc(NC(=O)CCNS(=O)(=O)c3ccc(Br)s3)sc2c1	0	-8	0	0	14*	4	7	7
CC1CCN(S(=O)(=O)c2ccc(C(=O)OCc3ccc4c(c3)OCO4)cc2)CC1	-6	-7	-1	0	12*	8	7	3
Cc1[nH]c2ccccc2c1/C=N/NC(=O)c1cccc([N+](=O)[O-])c1	15	-19	1	0	-1	6	.	.
CC(=O)Nc1ccc(S(=O)(=O)NC2CC(=O)N(c3ccc4c(c3)OCCO4)C2)cc1 (stereo not drawn)	.	10	0	1	0	2	.	.
CC1CCCCC1NC(=O)C1CCC(CNS(=O)(=O)c2ccc3c(c2)C(C)(C)C(=O)N3C)CC1 (stereo not drawn)	.	.	0	.	0	4	.	.
CCCc1cnc(Nc2nc(C(N)Cc3ccc(C(F)(F)F)cc3)cs2)nc1 (stereo not drawn)	.	.	0	.	15*	27	14*	6
COC(=O)c1c(NC(=O)Nc2ccc(Cl)cc2)sc(C)c1C	0	7	0	0	10*	0	2	9
Cc1ccccc1OCCn1cc(/C=C(\C#N)C(=O)NCc2ccco2)c2ccccc21	-14	-1	-1	1	26*	4	12*	6
O=C(COC(=O)c1cccc(S(=O)(=O)N2CCCCC2)c1)NCc1cccc(Cl)c1	.	.	0	.	-2	7	.	.
COC(=O)c1ccc(Nc2cc(C)nc3nc(C)nn23)cc1	30	16	3	-1	-1	5	.	.
CCC1CN(C(=O)NCc2ccc(F)cc2)c2cc(C)ccc2O1 (stereo not drawn)	5	27	0	1	0	12	.	.
SMILES	NALP1 yeast inh	NLRP3 yeast inh	TbMetRS inhib	A1 inh	MC4R ag barr	MC4R antagonist	MC4R barr conf	MOR-DOR barr ag
CCOc1ccccc1NC(=O)Nn1cnnc1	8	-2	0	0	-1	3	.	.
Cc1noc(C)c1NC(=O)N(C)C[C@@H]1Oc2c(NC(=O)c3ccncc3)cccc2C(=O)N([C@H](C)CO)C[C@@H]1C	.	-5	-1	2	0	2	.	.
c1coc(CNc2ncnc3nc[nH]c23)c1	6	18	-1	1	-1	5	.	.
O=C(NCC1OCCc2ccccc21)c1ccc(NC(=O)c2ccc(Cl)cc2Cl)cc1 (stereo not drawn)	33	3	0	1	15*	-8	2	2
O=C(Cn1nc(-c2ccccc2)ccc1=O)Nc1ccc(NC(=O)c2ccccn2)cc1	5	8	0	0	14*	9	22*	22*
NC(=O)C1CCN(C(=O)c2ccc(Cl)c(S(=O)(=O)N3CCCCCC3)c2)CC1	.	22	0	-1	-2	-6	.	.
N#CC1(NC(=O)COC(=O)Cc2c[nH]c3ccccc23)CCCCC1	.	.	0	.	-1	2	.	.
C#CCN1C(=O)S/C(=C\c2ccc(N3CCOCC3)cc2C)C1=O	3	24	0	0	11*	6	-3	3
Cc1ccc(-n2nc(C(=O)c3ccccc3)n3c(=O)c(Cc4ccccc4)nnc23)cc1	.	7	0	-1	0	7	.	.
COc1ccc2sc(N(CCCN(C)C)C(=O)c3nc4ccccc4s3)nc2c1	11	14	0	-1	12*	-10	8.3*	10
Oc1cccc(C(O)CNCc2ccc(OCc3ccc(Cl)cc3Cl)cc2)c1 (stereo not drawn)	-2	9	2	0	14*	0	27*	15
Cc1cc(C(=O)Nc2sc(C)c(-c3ccc(F)cc3)c2C(N)=O)no1	11	20	0	-2	13*	-7	0	8
Cc1nn(Cc2ccc(Cl)cc2)c(C)c1NC(=O)c1noc2c1CCCCC2	10	12	0	0	-2	9	.	.
O=C(Nc1ccc(C(O)(C(F)(F)F)C(F)(F)F)cc1)c1ccc(Cl)c([N+](=O)[O-])c1	35	12	-1	0	14*	-3	15*	10
